Source: PubChem (The Scripps Research Institute Molecular Screening Center)
Most compounds without a hit are left out; they make up all but 3.2% or so of the library.
DAGLB inhibitor: blocks human DAGLB lipase activity; HEK293T DAGLB membrane lysate, EnzChek fluorogenic substrate; inhibition, % at 5.17 µM; hit rate 0.059% among 340,000; in the data active = inhibition above about 34%;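 note: 0% = enzyme with vehicle and 100% = wells lacking enzyme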
LEDGF integ inh: blocks HIV-1 LEDGF/p75-dependent DNA integration. hit rate 0.64% among 370,000. inhibition, % at 3.7 µM. TR-FRET IN-LEDGF/p75 DNA integration, Eu/Cy5;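 active = inhibition above the screen-wide mean plus 3 SD, cut at about 13% in these data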;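 note: signal is the Cy5 over europium emission ratio at 671 and 618 nm; 0% = plate median of compound wells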
mABHD4 FP: inhibitors of mouse ABHD4. Q8VD66. purified mABHD4, FP-Rh probe fluorescence polarization. inhibition, % at 8.92 µM. hit rate 0.54% among 370,000. AID 720543;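 active = inhibition exceeding the mean over every tested compound plus 3 SD, cut at about 30% in these data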;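 note: 0% = plate median of compound wells and 100% = S159A mutant with DMSO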
Target sequence (Q8VD66 whole entry, looked up): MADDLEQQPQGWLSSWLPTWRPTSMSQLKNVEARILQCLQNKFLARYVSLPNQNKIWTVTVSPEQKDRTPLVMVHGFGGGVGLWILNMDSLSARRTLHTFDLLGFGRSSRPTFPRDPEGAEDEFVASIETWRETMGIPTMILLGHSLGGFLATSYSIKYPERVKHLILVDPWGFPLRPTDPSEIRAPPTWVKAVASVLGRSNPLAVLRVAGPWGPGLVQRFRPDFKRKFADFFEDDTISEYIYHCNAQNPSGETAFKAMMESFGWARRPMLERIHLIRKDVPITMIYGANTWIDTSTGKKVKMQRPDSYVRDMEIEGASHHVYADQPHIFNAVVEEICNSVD
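Material: mouse ABHD4 enzyme, wild type; Benchmarks: S159A mutant high control, sample median low control; Buffer or medium: HEPES pH 7.0, NaCl, Pluronic buffer; Signal: fluorescence polarization; Read-out: percent inhibition of probe binding, normalized to plate controls; Timing: pre-incubation 45 min, probe exposure 60 min, at 25 °C; Dosing: 8.92 µM, single dose.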
PRMT1 FP inh: inhibitors of human PRMT1; Q99873; recombinant PRMT1, activity-based probe fluorescence polarization; inhibition, % at 2.79 µM; hit rate 1.3% among 370,000; AID 652257;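 active = inhibition above about 21% made by adding two undisclosed values, limit read from the data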
rCAG binder: binds r(CAG) RNA repeats; r(CAG) RNA repeat, TO-PRO-1 dye displacement fluorescence; inhibition, % at 3 µM; hit rate 1.3% among 370,000; AID 651821;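 active = inhibition above the plate cutoff, the mean of all test compounds on that plate plus 3 SD, cut at about 35% in these data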;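 note: 0% = DMSO alone and 100% = 100 µM mitoxantrone as full dye displacement; higher means more dye released from RNA so lower well fluorescence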
HTRA1 inh: inhibitors of human serine peptidase HTRA1. Q92743. recombinant HTRA1, FP-rhodamine activity-based probe, fluorescence polarization. inhibition, % at 5.96 µM. hit rate 0.5% among 340,000. AID 504803; in the data active = inhibition above about 36%;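 note: 0% = enzyme with DMSO and 100% = wells lacking enzyme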
* marks the source's active call; other numbers are inactive results; · = not tested or not shown.

SMILES	DAGLB inhibitor	LEDGF integ inh	mABHD4 FP	PRMT1 FP inh	rCAG binder	HTRA1 inh
Brc1ccc(C2=CC(c3cccs3)n3ncnc3N2)cc1 (stereo unspecified)	-236.5	2.1	-8.1	94.7*	-215.7	-46.7
CC(Sc1nnc(-c2cc3ccccc3o2)n1-c1ccccc1)C(=O)O (stereo unspecified)	2.8	5.3	-6.1	0.8	10.6	0.1
CC(C)OC(=O)c1cn(-c2ccccc2)nc1-c1ccco1	-1.5	3.6	-0.4	23.2*	23.4	-37.9
Cc1ccc(Cc2c(-c3cccc(Cl)c3)nc3ccc(Br)cn23)cc1	·	0.7	-2.5	1.1	43.9*	·
O=C(CSc1ccc2c(c1)OCCO2)Nc1ncccc1O	-0.8	2.7	1.8	23.9*	0.1	7.9
CCn1c2ccccc2c2nnc(SCc3ccc(C(=O)OC)o3)nc21	-5.8	6.7	23.9	24.5*	17.6	-23.4
O=C(CNc1ccc2c(c1)OCO2)N/N=C\c1ccccc1Cl	-1.6	-2.8	13.0	21.5*	7.4	16.9
COC(=O)[C@@H]1[C@H]2C[C@H]3c4[nH]c5ccccc5c4CCN3C[C@@H]2CC[C@@H]1O	0.2	-2.6	-0.8	-4.8	-0.9	2.1
N#CC12COC3(CCCCC3C1(C#N)C#N)OC2=N (stereo unspecified)	0.1	8.8	24.2	35.0*	-16.2	20.8
CCOC(=O)C1(C(=O)OCC)COC(=O)C1CN1Cc2cc3ccccc3nc2C1 (stereo unspecified)	3.0	-1.6	3.3	22.7*	10.1	5.1
O=C1C=CC(=O)N1Cc1ccncc1	-2.2	-0.2	1.6	6.8	9.5	-0.6
Cc1cc(C)c(NC(=O)CSc2ccc(-c3cccnc3)nn2)c(C)c1	-0.6	-5.6	1.0	23.2*	-1.8	2.3
O=C(N/N=C/c1ccc2cccnc2c1)c1ccco1	1.9	-0.7	6.7	-0.2	-0.2	0.8
CCOc1ccc2nc(SCC(=O)NCc3ccc(S(N)(=O)=O)cc3)sc2c1	-2.5	-2.3	-2.4	-2.2	1.9	-2.1
O=C(Nc1ccc2nc(-c3ccco3)c(-c3ccco3)nc2c1)NC1CC1	3.5	·	·	·	·	50.8*
CCOC(=O)N1CCN(C2=C(NS(=O)(=O)c3ccc(C)cc3)C(=O)c3ccccc3C2=O)CC1	25.3	14.9*	19.8	2.4	-1.6	17.4
CCOc1ccc(S(=O)(=O)N2CCN(C(=O)Cc3n[nH]c(=O)c4ccccc34)CC2)cc1	1.0	-1.9	-3.9	-0.7	0.0	0.7
COc1ccc(-c2cc(C(=O)NN=Cc3cccn3C)[nH]n2)cc1	·	-1.9	2.8	8.4	14.0	·
C=CCn1c(SCC(=O)Nc2ccccc2OC)nc(O)c(CC)c1=O	0.0	-0.1	-1.1	17.8	7.0	2.1
CN(C)/C=C(\C(=O)c1ccc(Cl)cc1)c1nnnn1-c1ccc(Cl)cc1	-5.7	3.4	-6.4	-0.1	1.1	4.6
CCc1ccc2c(c1)c(N=NC1=NC(=O)CS1)c(O)n2CC	6.4	-1.5	9.9	1.3	21.0	4.6
COc1ccc(S(=O)(=O)N2CCOCC2)cc1C(=O)NCC(c1ccccc1)c1ccccc1	-1.1	3.5	-3.2	-2.8	3.5	-8.1
COc1ccc(S(=O)(=O)N2CCC(C(=O)N(C)Cc3ccc(C)o3)CC2)cc1OC	-1.2	9.5	4.7	23.9*	7.8	-1.1
COc1ccc(/C(O)=C/C(=O)C(=O)NNC(=O)C(O)(c2ccccc2)c2ccccc2)cc1	9.2	2.6	-2.6	-1.2	44.3*	14.9
O=C(NN1C(=O)CSC1=S)C(=O)NN1C(=O)CSC1=S	1.2	29.3*	-37.6	17.1	6.8	-2.7
SMILES	DAGLB inhibitor	LEDGF integ inh	mABHD4 FP	PRMT1 FP inh	rCAG binder	HTRA1 inh
O=C(O)c1cc(NS(=O)(=O)c2ccc3ccccc3c2)ccc1O	5.0	0.8	-11.0	-0.9	13.1	-11.5
COc1ccccc1N/C=C/C(=C(C#N)C#N)N(C)C	0.6	1.4	0.1	-3.1	1.0	-6.0
CCC(Sc1nc(C)cc(=O)[nH]1)C(=O)Nc1sc2c(c1C#N)CCCC2 (stereo unspecified)	5.2	0.3	-5.5	4.9	54.9*	-47.5
CC1(C(=O)NS(=O)(=O)Cc2cccc(Cl)c2)CCN1C(=O)CCc1ccccc1 (stereo unspecified)	·	-0.7	2.2	-1.0	21.4	·
CN(C)C(=O)c1cn(-c2ccccc2)nc1-c1cccs1	2.1	17.3*	1.9	-2.1	0.0	-1.6
O=C(NCc1ccccc1)C(c1ccc(C(F)(F)F)cc1)n1c(=O)c(-c2ccco2)nc2ccccc21 (stereo unspecified)	·	1.6	-43.1	16.9	36.4*	·
CCc1nnc(NS(=O)(=O)c2ccc(NC(=O)/C=C/c3ccc(OC)cc3OC)cc2)s1	-0.1	0.3	-105.1	0.1	82.3*	-78.9
CN(C)S(=O)(=O)c1cccc(C(=O)N2CCc3ccccc32)c1	-0.7	0.4	0.8	-1.5	-5.8	-9.0
CNc1nc(NCc2ccccc2)c2ccccc2n1	-1.7	-0.2	-1.1	-0.6	14.2	0.5
COc1ccc(C(=O)Nc2ccc(S(=O)(=O)Nc3cc(C)nc(C)n3)cc2)c(OC)c1	0.6	-2.2	-4.8	21.2*	13.3	-0.2
O=C(Nc1nc2c(F)cccc2s1)C1CC1	-0.4	-3.3	3.5	3.1	0.5	-5.3
COc1ccc(CN2CC(=O)N3[C@H]4c5cc(C)ccc5OC[C@@H]4[C@H](c4ccccc4)[C@]3(C)C2=O)cc1	-6.4	2.5	-29.3	22.1*	-24.0	-48.1
COc1ccc(NC(=S)NNc2ccc(C(=O)O)cc2)cc1	-4.2	1.6	21.6	21.3*	1.4	-1.3
COc1ccccc1CC(=O)NNS(=O)(=O)c1ccc([N+](=O)[O-])cc1	1.6	2.9	-0.2	-0.1	2.7	3.2
COc1ccc(N2CC(C(=O)NCCc3ccc(OC)c(OC)c3)CC2=O)cc1 (stereo unspecified)	1.1	-1.7	-6.1	-5.5	-2.3	2.5
COc1ccccc1CNc1ccc(C(=O)O)cc1	1.6	-2.8	-0.5	-0.8	-0.8	-1.6
O=S1(=O)[C@H]2C[C@@H]3C=C[C@@]2(CN1Cc1ccc(Cl)cc1)O3	2.2	-0.1	1.0	-3.1	0.1	14.7
O=C1Cc2ccccc2C(=O)N1	·	24.8*	9.6	-0.6	5.2	·
CC1CCOC(c2coc3ccccc3c2=O)O1 (stereo unspecified)	-1.7	2.4	3.4	-0.7	-0.7	1.4
O=C(O)c1ccc(-c2ccc(/C=C3\NC(=O)N(Cc4ccc(Cl)cc4)C3=O)o2)cc1Cl	6.0	29.1*	17.6	43.1*	53.0*	-6.5
O=C1c2cccc3cccc(c23)C(=O)C1(O)O	4.8	-0.8	23.0	54.3*	-0.1	31.8
